Assay [1] in a line: DPPH free radical scavenging assay. Conditions: 0.3 mM DPPH, 30 min at 37 °C, absorbance 515 nm. The method in brief:
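Test compound at four concentrations (µg/ml) in microplate wells, mixed with ethanolic DPPH. Blank is solvent alone with DPPH. Absorbance decrease is read after incubation. Run in triplicate and reported as the mean of three values.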

Assay [2] in a line: Ferric reducing antioxidant potential. To be noted: 30 min incubation at 37 °C, absorbance 593 nm. The gist of the method:
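FRAP reagent is 300 mM acetate buffer pH 3.6, 20 mM ferric chloride hexahydrate in water and 10 mM TPTZ in 40 mM HCl, combined 10:1:1 by volume (stock concentrations). Test compound at five concentrations (µg/ml) is added to the reagent in microplate wells, and absorbance is read after incubation. Run in triplicate.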

For assay [3], the system named is glutamate-induced neurotoxicity. Conditions: concentrations ranging from 0.1 to 10 µM; cited from earlier work.

Values after ≈ are worked out from the molar mass of the structure shown.

For the compound `C[C@@H]1O[C@@H](OC[C@H]2O[C@@H](Oc3cc(O)c4c(=O)cc(-c5ccc(O)cc5)oc4c3)[C@H](O)[C@@H](O)[C@@H]2O)[C@H](O)[C@H](O)[C@H]1O` [Isorhoifolin, isorhoifolin], the “IC50 (DPPH radical scavenging activity)” value in assay [1] was 1.37 µg/mL (≈ 2.37 µM). In addition, in assay [2], the FRAP is on record as 7.67 mmol/g.

Take `COc1cc(O)c2c(=O)c(OC)c(-c3ccc(O)cc3)oc2c1` [Jaranol, jaranol]: the “IC50 (DPPH radical scavenging activity)” value in assay [1] was determined as 12 µg/mL (≈ 38.2 µM). For the same compound, the FRAP in assay [2] is listed as 1.5 mmol/g.

For the compound `C[C@@H]1O[C@@H](OC[C@H]2O[C@@H](OCCc3ccc(O)c(O)c3)[C@H](O)[C@@H](O[C@@H]3O[C@@H](C)[C@H](O)[C@@H](O)[C@H]3O)[C@@H]2OC(=O)/C=C/c2ccc(O)c(O)c2)[C@H](O)[C@H](O)[C@H]1O` [Poliumoside, poliumoside], in assay [1], the “IC50 (DPPH radical scavenging activity)” value stood at 0.042 µg/mL (≈ 0.0545 µM). In assay [2], the FRAP turned out to be 14.32 mmol/g. Moreover, the “attenuation of glutamate-induced neurotoxicity” value in assay [3] was “significantly attenuated glutamate-induced neurotoxicity”.

For the compound `C[C@@H]1O[C@@H](O[C@@H]2[C@@H](O)[C@H](OCCc3ccc(O)c(O)c3)O[C@H](CO)[C@H]2OC(=O)/C=C/c2ccc(O)c(O)c2)[C@H](O)[C@H](O)[C@H]1O` [Verbascoside, verbascoside], in assay [1], the “IC50 (DPPH radical scavenging activity)” value is 0.53 µg/mL (≈ 0.849 µM). For the same compound, in assay [2], the FRAP worked out at 7.49 mmol/g.

For `Cc1c(C)c2c(c(C)c1O)CC[C@@](C)(CCC[C@H](C)CCC[C@H](C)CCCC(C)C)O2` [α- tocopherol, α-tocopherol, reference compound], the “IC50 (DPPH radical scavenging activity)” value in assay [1] was determined as 0.41 µg/mL (≈ 0.952 µM). The compound also displayed an FRAP in assay [2] of 1.99 mmol/g.

(Values after publication PMC5048114 (Iranian Journal of Basic Medical Sciences, 2016).)
